Data: ChEMBL document CHEMBL1148608, “Correlation of antifungal activity with fungal phospholipase inhibition using a series of bisquaternary ammonium salts” (J Med Chem, 2006)
Values after ≈ are worked out from the molar mass of the structure shown. Active and inactive are the calls of the source. The calls are words filed in the database; no cut-off is given here.

Tests used:
[1] = target: Phospholipase A2, major isoenzyme (Sus scrofa) (UniProt P00592); assay: Inhibition of porcine pancreatic PLA2 activity at 25 uM and below
Sequence of Phospholipase A2, major isoenzyme (Sus scrofa) (P00592 23-146 limits assumed): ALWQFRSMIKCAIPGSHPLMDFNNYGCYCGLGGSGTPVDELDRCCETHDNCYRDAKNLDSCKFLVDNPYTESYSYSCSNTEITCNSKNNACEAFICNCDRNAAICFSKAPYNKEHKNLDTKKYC
Method in brief: (§1)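 Porcine pancreatic PLA2 was diluted in 10 mM Tris/HCl with 10 mM CaCl2, pH 8.2. It was run in the same radiometric assay as the fungal enzyme at 37 °C, using 800 µM DPPC with [14C]DPPC, for a 1 h reaction. Compounds were tested at 250, 25, 2.5 and 0.25 µM final, and inhibition was relative to the inhibitor-free control.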

Candida albicans = assay: Antifungal activity against Candida albicans ATCC 10231; assay type: functional
[2] = target: Phospholipase A2, major isoenzyme (Sus scrofa) (UniProt P00592); assay: Inhibition of porcine pancreatic PLA2 activity at 250 uM; method in brief: as §1
Cryptococcus neoformans = assay: Antifungal activity against Cryptococcus neoformans ATCC 90112; assay type: functional
Phospholipase B = target: T1, Phospholipase B (Cryptococcus neoformans, UniProt Q9P8P2); assay: Inhibition of Cryptococcus neoformans H99 PLB1activity
T1 sequence (Q9P8P2 whole entry): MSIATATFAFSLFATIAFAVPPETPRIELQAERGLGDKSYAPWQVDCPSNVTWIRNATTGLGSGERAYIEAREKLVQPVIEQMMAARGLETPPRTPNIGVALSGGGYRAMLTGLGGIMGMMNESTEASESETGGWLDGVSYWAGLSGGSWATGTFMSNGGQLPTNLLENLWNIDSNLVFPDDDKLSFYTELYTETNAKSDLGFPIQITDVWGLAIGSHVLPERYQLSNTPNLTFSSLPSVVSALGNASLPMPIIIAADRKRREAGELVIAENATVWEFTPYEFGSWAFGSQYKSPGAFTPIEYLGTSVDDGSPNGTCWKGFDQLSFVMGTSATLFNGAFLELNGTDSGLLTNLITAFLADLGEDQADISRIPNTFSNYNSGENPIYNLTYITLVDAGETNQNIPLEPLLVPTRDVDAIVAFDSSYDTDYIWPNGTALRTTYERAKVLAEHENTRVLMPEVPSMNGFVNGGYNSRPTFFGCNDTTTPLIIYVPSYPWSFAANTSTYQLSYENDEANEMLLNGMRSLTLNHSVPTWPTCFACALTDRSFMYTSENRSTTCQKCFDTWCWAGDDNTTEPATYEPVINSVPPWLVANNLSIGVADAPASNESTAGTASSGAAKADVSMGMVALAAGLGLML
Method in brief: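 Secreted enzyme from C. neoformans var. grubii H99 grown 72 h on SDA at 30 °C; cells washed and held 24 h at 37 °C in imidazole buffer pH 5.5, and the cell-free supernatant was used. Radiometric assay at 37 °C, pH 4.0 imidazole acetate, with 1 µg protein, 800 µM DPPC plus [14C]DPPC, for 22 min. Lipids were separated by TLC. Compounds at 0.25–250 µM in triplicate, with inhibition relative to the inhibitor-free control.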

Scedosporium boydii = assay: Antifungal activity against Scedosporium apiospermum 1-003-056; assay type: functional
Fusarium solani = assay: Antifungal activity against Fusarium solani 04-132-4207; assay type: functional
Lomentospora prolificans = assay: Antifungal activity against Scedosporium prolificans 1-003-040; assay type: functional
Aspergillus fumigatus = assay: Antifungal activity against Aspergillus fumigatus ATCC 204 305; assay type: functional
Aspergillus terreus = assay: Antifungal activity against Aspergillus terreus ATCC 03-232-378; assay type: functional
Aspergillus flavus = assay: Antifungal activity against Aspergillus flavus ATCC 204 304; assay type: functional
RBCs [3] = assay: Hemolytic activity as a measure of cytotoxicity against human red blood cells at 87.5 uM; assay type: functional, Erythrocyte
RBCs [4] = assay: Hemolytic activity as a measure of cytotoxicity against human red blood cells at 350 uM; assay type: functional, Erythrocyte
RBCs [5] = assay: Hemolytic activity as a measure of cytotoxicity against human red blood cells at 3.5 uM; assay type: functional, Erythrocyte
RBCs [6] = assay: Hemolytic activity as a measure of cytotoxicity against human red blood cells at 35 uM; assay type: functional, Erythrocyte
RBCs [7] = assay: Hemolytic activity as a measure of cytotoxicity against human red blood cells at 175 uM; assay type: functional, Erythrocyte
[8] = Candida albicans, ATCC 10231, read-out: MIC
[9] = Cryptococcus neoformans, ATCC 90112, read-out: MIC

Structure (SMILES) | MIC (Candida albicans; [8]) [µM] | MIC (Cryptococcus neoformans; [9]) [µM] | IC50 (Phospholipase B) [µM] | Activity (RBCs [3]) [%] | Activity (RBCs [4]) [%] | Activity (RBCs [5]) [%] | Activity (RBCs [6]) [%] | Activity (RBCs [7]) [%] | also measured
CCCCCC[N+](CCCCCC)(CCCCCC)CCCCCCCCCCCC[N+](CCCCCC)(CCCCCC)CCCCCC | 8.8 | 17.5 | 7.5 |  |  |  |  |  | inhibition [1]: inactive; inhibition [2]: 90%
C[N+]1(CCCCCCCCCCCC[N+]2(C)CCOCC2)CCOCC1 | 88 | 44 | > 250 |  |  |  |  |  | 
CCCC[N+](CCCC)(CCCC)CCCCCCCCCCCC[N+](CCCC)(CCCC)CCCC [listing 1 of 2 here] | 5.5 | 2.2 |  |  |  |  |  |  | 
C[C@@H]1[C@H](O)[C@@H](C)/C=C/C=C/C=C/C=C/C=C/C=C/C=C/[C@H](O[C@@H]2O[C@H](C)[C@@H](O)[C@H](N)[C@@H]2O)C[C@@H]2O[C@](O)(C[C@@H](O)C[C@@H](O)[C@H](O)CC[C@@H](O)C[C@@H](O)CC(=O)O[C@H]1C)C[C@H](O)[C@H]2C(=O)O [AMPHOTERICIN B] | 0.54 (≈ 0.499 µg/mL) | 0.54 (≈ 0.499 µg/mL) |  |  |  |  |  |  | MIC (Scedosporium boydii): 0.54 µM (≈ 0.499 µg/mL); MIC (Fusarium solani): 0.27 µM (≈ 0.25 µg/mL); MIC (Lomentospora prolificans): 4.3 µM (≈ 3.97 µg/mL); MIC (Aspergillus fumigatus): 0.54 µM (≈ 0.499 µg/mL); MIC (Aspergillus terreus): 1.1 µM (≈ 1.02 µg/mL); MIC (Aspergillus flavus): 0.54 µM (≈ 0.499 µg/mL)
CC[N+](CC)(CC)CCCCCCCCCCCC[N+](CC)(CC)CC | 22 | 11 | > 250 |  |  |  |  |  | 
C(CCCCCC[N+]12CCC(CC1)CC2)CCCCC[N+]12CCC(CC1)CC2 | ≥ 350 | 350 | > 250 |  |  |  |  |  | 
CCCCCCCC[N+](CCCCCCCC)(CCCCCCCC)CCCCCCCCCCCC[N+](CCCCCCCC)(CCCCCCCC)CCCCCCCC | 100 | 35 | > 250 |  |  |  |  |  | 
C[N+](C)(C)CCCCCCCCCCCC[N+](C)(C)C.[Br-].[Br-] | 175 | 175 | > 250 | 0 | 0 | 0 | 0 | 0 | inhibition [1]: inactive; inhibition [2]: inactive
C[N+]1(CCCCCCCCCCCC[N+]2(C)CCCC2)CCCC1 | 175 | 175 | > 250 |  |  |  |  |  | 
C[N+](C)(C)CCCCCCCCCC[N+](C)(C)C.[Br-].[Br-] [DECAMETHONIUM BROMIDE] | ≥ 350 | ≥ 350 | > 250 | 0 | 0 | 0 | 0 | 0 | 
CCCC[N+](CCCC)(CCCC)CCCCCCCCCCCC[N+](CCCC)(CCCC)CCCC [listing 2 of 2 here] |  |  |  |  |  |  |  |  | inhibition [1]: inactive; inhibition [2]: 90%
CCC[N+](CCC)(CCC)CCCCCCCCCCCC[N+](CCC)(CCC)CCC | 10 | 5.5 | 7 |  |  |  |  |  | 
CCCCC[N+](CCCCC)(CCCCC)CCCCCCCCCCCC[N+](CCCCC)(CCCCC)CCCCC.[Br-].[Br-] | 5.5 | 5.5 | 3.5 | 0 | 100 | 0 | 0 | 5 | inhibition [1]: inactive; inhibition [2]: 90%
CCCC[P+](CCCC)(CCCC)CCCCCCCCCCCC[P+](CCCC)(CCCC)CCCC.[Br-].[Br-] | 8.8 | 2.5 | > 25 | 0 | 15 | 0 | 0 | 0 | 
CCCC[N+](CCCC)(CCCC)CCCCCCCCCCCC[N+](CCCC)(CCCC)CCCC.[Cl-].[Cl-] |  |  | 10 | 0 | 100 | 0 | 0 | 5 | MIC (Scedosporium boydii): 2.8 µM; MIC (Fusarium solani): 5.5 µM; MIC (Lomentospora prolificans): 5.5 µM; MIC (Candida albicans): 5.5 µM; MIC (Aspergillus fumigatus): 11 µM; MIC (Aspergillus terreus): 5.5 µM; MIC (Aspergillus flavus): 22 µM; MIC (Cryptococcus neoformans): 2.2 µM
CC(C)CC[N+](CCCCCCCCCCCC[N+](CCC(C)C)(CCC(C)C)CCC(C)C)(CCC(C)C)CCC(C)C.[Cl-].[Cl-] | 2.2 | 4.4 | > 7.5 | 4 | 100 | 0 | 0 | 30 | inhibition [1]: inactive; inhibition [2]: 90%
CCCC[N+]1(CCCCCCCCCCCC[N+]2(CCCC)CCCC2)CCCC1.[Cl-].[Cl-] | 88 | 88 | > 250 | 0 | 0 | 0 | 0 | 0 | 
